Measurements published in ChEMBL document CHEMBL4304839, “Development of a novel class of peroxisome proliferator-activated receptor (PPAR) gamma ligands as an anticancer agent with a unique binding mode based on a non-thiazolidinedione scaffold” (Bioorg Med Chem, 2019).
Calls of active or inactive are those of the source. No cut-off for these calls is given here.

Experiments:
[1] = biological target: T1, Peroxisome proliferator-activated receptor gamma (Homo sapiens, UniProt P37231); experiment: Transactivation of chimeric GAL4-fused human PPARgamma transfected in HEK293EBNA cells measured at 24 hrs after drug treatment by steady-Glo luciferase assay reagent based luminescence assay; format: cell-based
T1 sequence (P37231 whole entry): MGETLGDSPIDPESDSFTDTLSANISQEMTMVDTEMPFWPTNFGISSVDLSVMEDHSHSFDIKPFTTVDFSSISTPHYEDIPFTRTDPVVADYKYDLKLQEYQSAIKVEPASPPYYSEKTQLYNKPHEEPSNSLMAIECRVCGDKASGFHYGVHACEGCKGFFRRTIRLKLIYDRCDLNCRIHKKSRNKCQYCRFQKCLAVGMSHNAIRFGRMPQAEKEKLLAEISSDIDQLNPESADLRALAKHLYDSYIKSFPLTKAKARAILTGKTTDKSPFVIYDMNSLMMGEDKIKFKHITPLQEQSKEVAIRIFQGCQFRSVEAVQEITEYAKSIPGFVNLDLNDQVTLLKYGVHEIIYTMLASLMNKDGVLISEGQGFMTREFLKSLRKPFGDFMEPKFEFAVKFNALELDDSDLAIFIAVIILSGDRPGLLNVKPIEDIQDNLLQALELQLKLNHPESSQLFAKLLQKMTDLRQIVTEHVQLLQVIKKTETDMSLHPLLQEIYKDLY
Summary of the method: (§1)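 HEK293EBNA cells in DMEM with 10% FBS, 37 °C, 5% CO2, transiently co-transfected with pM-human PPARγ/GAL4 expression vector and pZAC19-Luc reporter; 24 h later plated and treated with compound 1-3000 nM (n = 3 per concentration), diluted from DMSO in unsupplemented DMEM, for 24 h. Steady-Glo luciferase readout, normalized to pioglitazone 1000 nM (100%); EC50 at 50% of own maximum.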

[2] = AUC in BALB/c mouse at 10 mg/kg, po by LC-MS/MS analysis; format: ADME, organism-based; conditions: in vivo
Summary of the method: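 Male BALB/c mice, single oral dose 10 mg/kg (n = 2). Tail-vein blood at set times, plasma protein-precipitated with acetonitrile plus internal standard, LC-MS/MS (APCI, positive ion), quantified against standard curve in control plasma; AUC by noncompartmental analysis of concentration-time profile.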

[3] = biological target: T2, Peroxisome proliferator-activated receptor gamma (Homo sapiens) (UniProt P37231); experiment: Transactivation of chimeric GAL4-fused human PPARgamma transfected in HEK293EBNA cells measured at 24 hrs after drug treatment by steady-Glo luciferase assay reagent based luminescence assay relative to pioglitazone; format: cell-based; summary of the method: as §1
T2 sequence (whole entry): T1 sequence (P37231 whole entry)

[4] = biological target: T2, Peroxisome proliferator-activated receptor gamma (Homo sapiens); experiment: Agonist activity at PPARgamma in human MKN45 cells assessed as induction of cell aggregation incubated for 5 days by Hoechst 33342 staining based IN cell analyzer method relative to (E)-3-(1-(8-((4-methyl-2-propyl-1H-benzo[d]imidazol-1-yl)methyl)dibenzo[b,e]oxepin-11(6H)-ylidene)ethyl)-1,2,4-oxadiazol-5(4H)-one
Summary of the method: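 MKN45 cells in RPMI1640 with 10% FBS at 37 °C, 5% CO2, seeded 2500 cells/well and exposed to compound 1-1000 nM (n = 3 per concentration) for 5 days. Nuclei stained with Hoechst 33342, imaged on IN Cell Analyzer, nuclear area computed. Maximum activity expressed as % of reference compound maximum; EC50 = concentration giving 50% of own maximum.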

[5] = Intrinsic clearance in human liver microsomes incubated for 30 mins in presence of NADPH by LC-MS/MS analysis
[6] = Toxicity in C57BL/6 mouse assessed as hematocrit level at 40 mg/kg (reference value: 45%); format: organism-based; conditions: in vivo
[7] = tested on: Homo sapiens; experiment: Antitumour activity against human AsPC1/AG1 cells xenografted in SCID mouse assessed as saturated level of reduction in tumor volume at >25 mg/kg, po bid for 14 days starting from 7th day post tumor inoculation and measured after 10 days; format: functional, organism-based
Summary of the method: (§2)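 Male SCID mice (8 weeks) inoculated s.c. with 3×10^7 AsPC-1/AG1 cells; from day 7, randomized by tumour volume into groups of 5 given 12.5, 25, 50 or 100 mg/kg or 0.5% MC400 vehicle orally twice daily for 14 days. Volume = 0.5 × major × minor² measured twice weekly; relative volume V/V0 versus day 0; Steel test, P < 0.05.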

[8] = tested on: Homo sapiens; experiment: Antitumour activity against human AsPC1/AG1 cells xenografted in SCID mouse assessed as reduction in tumor volume at 12.5 to 100 mg/kg, po bid for 14 days starting from 7th day post tumor inoculation; format: functional, organism-based; summary of the method: as §2
[9] = tested on: Homo sapiens; experiment: Antitumour activity against human AsPC1/AG1 cells xenografted in SCID mouse assessed as increase in angptl4 mRNA expression at 100 mg/kg, po bid for 14 days starting from 7th day post tumor inoculation and measured at 4 hrs post last dose by qRT-PCR analysis
[10] = Toxicity in Crlj:CD1(ICR) mouse assessed as serum hematocrit value at 200 mg/kg, po bid for 4 days by micro-hematocrit method (reference value: 44.1%); format: organism-based; conditions: in vivo, 96 h
[11] = Antitumour activity against human AsPC1/AG1 cells xenografted in SCID mouse assessed as minimal dose required for reduction in tumor volume administered orally bid for 14 days starting from 7th day post tumor inoculation; format: functional; conditions: ASPC1, po, 336 h, read-out: MED; summary of the method: as §2
[12] = Toxicity in Crlj:CD1(ICR) mouse assessed as serum hematocrit value at 50 mg/kg, po bid for 4 days by micro-hematocrit method (reference value: 44.1%); format: organism-based; conditions: in vivo, 96 h
[13] = tested on: Homo sapiens; experiment: Antitumour activity against human AsPC1/AG1 cells xenografted in SCID mouse assessed as increase in cell differentiation marker krt20 mRNA expression level at 100 mg/kg, po bid for 14 days starting from 7th day post tumor inoculation and measured at 4 hrs post last dose by qRT-PCR analysis; format: functional, organism-based
Summary of the method: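 Male SCID mice bearing s.c. AsPC-1/AG1 tumours (3×10^7 cells in PBS), dosed orally twice daily for 14 days from day 7 after inoculation; vehicle 0.5% MC400. Tumours collected 4 h after last dose; angptl4 and krt20 mRNA measured by qPCR, fold induction relative to baseline.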

Compound	EC50 [1]	AUC [2]	Emax [3]	Emax [4]	CLint scaled at 0.5 h [5]	also measured
CCCc1nc2ccccc2n1Cc1ccc2c(c1)COc1cc(F)ccc1/C2=C(\C)c1noc(=O)[nH]1		1480 ng·h/mL	11.7%	104%		
CCCc1nc2ccccc2n1Cc1ccc2c(c1)COc1c(F)cccc1/C2=C(\C)c1noc(=O)[nH]1	4.4 nM		8.7%	101%	377 mL/min/kg	
CCCc1nc2ccccc2n1Cc1ccc2c(c1)COc1ccc(F)cc1/C2=C(\C)c1noc(=O)[nH]1			6.9%	102%	> 415 mL/min/kg	
C/C(=C1/c2ccc(Cc3c(C4CC4)nc4c5c(ccn34)OCC5)cc2COc2cc(F)ccc21)c1noc(=O)[nH]1	23 nM	8760 ng·h/mL	9.7%	110%	33.3 mL/min/kg	
CCCc1nc2c(C)cccc2n1Cc1ccc2c(c1)COc1ccccc1/C2=C(\C)c1noc(=O)[nH]1					> 415 mL/min/kg	
C/C(=C1/c2ccc(Cc3c(C4CC4)nc4ccccn34)cc2COc2cc(F)ccc21)c1noc(=O)[nH]1	19 nM	3750 ng·h/mL	9.8%	106%		
CCc1ccc(CCOc2ccc(CC3SC(=O)NC3=O)cc2)nc1 (centres undefined) [PIOGLITAZONE]						Activity [6]: 41%
CCCc1nc2c(C)cccc2n1Cc1ccc2c(c1)OCc1ncccc1/C2=C(\C)c1noc(=O)[nH]1	2190 nM				34.3 mL/min/kg	
C/C(=C1/c2ccc(Cc3c(C4CC4)nc4cc(F)ccn34)cc2COc2cc(F)ccc21)c1noc(=O)[nH]1	13 nM	5510 ng·h/mL	13.5%	112%		
CCCc1nc2c(C)cccc2n1Cc1ccc2c(n1)COc1ccccc1/C2=C(\C)c1noc(=O)[nH]1	86 nM				> 415 mL/min/kg	
COCc1nc2c(Cl)cccn2c1Cc1ccc2c(c1)COc1cc(F)ccc1/C2=C(\C)c1noc(=O)[nH]1	7.3 nM	1090 ng·h/mL	7.4%	96%	21.7 mL/min/kg	
COCc1nc2cc(Cl)ccn2c1Cc1ccc2c(c1)COc1cc(F)ccc1/C2=C(\C)c1noc(=O)[nH]1		2450 ng·h/mL	9%	106%		

Second part, led by results:

EC50 [1]	AUC [2]	Emax [3]	Emax [4]	CLint scaled at 0.5 h [5]	Compound	also measured
21 nM	196 ng·h/mL	13.7%	105%	41.7 mL/min/kg	C/C(=C1/c2ccc(Cn3c(C4CC4)nc4cscc43)cc2COc2cc(F)ccc21)c1noc(=O)[nH]1	
24 to 59 nM		13.7%	105%	167 mL/min/kg	C/C(=C1/c2ccc(Cn3c(C4CC4)nc4c(Cl)nccc43)cc2COc2cc(F)ccc21)c1noc(=O)[nH]1	
11 nM	1710 ng·h/mL	15.1%	102%	66.7 mL/min/kg	C/C(=C1/c2ccc(Cc3c(C4CC4)nc4ccc(Cl)cn34)cc2COc2cc(F)ccc21)c1noc(=O)[nH]1	
3.6 nM	10200 ng·h/mL	12.6%	101%		C/C(=C1/c2ccc(Cc3c(C4CC4)nc4cc(Cl)ccn34)cc2COc2cc(F)ccc21)c1noc(=O)[nH]1	
32 to 38 nM		10.3%	101%	38.3 mL/min/kg	C/C(=C1/c2ccc(Cn3c(C4CC4)nc4c(Cl)ccnc43)cc2COc2cc(F)ccc21)c1noc(=O)[nH]1	
	6890 ng·h/mL	10.6%	103%		C/C(=C1/c2ccc(Cc3c(C4CC4)nc4c(Cl)cccn34)cc2COc2cc(F)ccc21)c1noc(=O)[nH]1	inhibition [7]: Active; inhibition [8]: Active; Activity [9]: Active; Activity [10]: 42%; minimal effective dose [11]: 12.5 to 25 mg/kg; Activity [12]: 42.9%; Activity [13]: Active
